In ChEMBL document CHEMBL1151777, “Quantitating the concentration of Py-Im polyamide-fluorescein conjugates in live cells” (Bioorg Med Chem Lett, 2008):
The source made the active and inactive calls. No cut-off for these calls is given here.

Tests used:
HeLa [1] = test: Induction of nuclear localization in human HeLa cells at 2 uM after 12 to 14 hrs by confocal laser scanning microscopy; assay type: functional, cell-based
In short: (§1)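 Live cells were incubated 12-14 h at 37°C, 5% CO2 with 2 µM polyamide and imaged directly by confocal microscopy with fluorescein filters. Nuclear staining was scored qualitatively against medium fluorescence; a positive score means nuclear signal exceeds that of the medium.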

[2] = Drug uptake in nucleus of human U251 cells at 2 uM after 12 to 14 hrs by confocal microscopy in presence of calf thymus DNA; assay type: ADME, cell-based; conditions: u-251, 2 µM
In short: (§2)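 Cells grown 24 h in glass-bottom dishes, then given 2 µM polyamide in fresh medium for 12-14 h at 37°C, 5% CO2, and imaged live with a 40× oil objective using fluorescein filters. Calibration standards were polyamide serial dilutions in medium with 500 μM bp sonicated calf thymus DNA. Nuclear concentration was interpolated from the linear calibration curve. At least three images per condition, at least ten cells per image; cell cycles unsynchronized.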

HeLa [3] = test: Cytotoxicity against human HeLa cells assessed as cell viability by trypan blue assay; assay type: functional
In short: (§3)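 Following 12-14 h polyamide exposure (0, 0.4, 2 or 10 μM final) at 37°C, 5% CO2, cells were trypsinized, pelleted and resuspended in HBSS (no Mg2+/Ca2+, 2.5 mg/mL BSA, 10 mM HEPES, pH 7.0-7.2). Viability was checked by trypan blue staining before flow cytometry.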

HeLa [4] = test: Drug level in human HeLa cells at 2 uM after 12 to 14 hrs flow cytometry; assay type: ADME, cell-based
In short: (§4)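 Cells at 1.33×10^5 cells/mL grown 24 h, medium replaced, polyamide added at 0, 0.4, 2 or 10 μM final, 12-14 h at 37°C, 5% CO2. Washed, resuspended in HBSS at 5×10^5 cells/mL. 10,000 cells per sample read in the fluorescein channel. Fluorophores per cell interpolated from a linear curve of the five highest Rainbow bead peaks, then divided by a modeled nuclear volume of 1×10^-12 L (cylinder, radius 10 µm, height 5 µm).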

HeLa [5] = test: Drug level in human HeLa cells at 10 uM after 12 to 14 hrs flow cytometry; assay type: ADME, cell-based; in short: as §4
HeLa [6] = test: Drug level in human HeLa cells at 0.4 uM after 12 to 14 hrs flow cytometry; assay type: ADME, cell-based; in short: as §4
HeLa [7] = test: Inhibition of VEGF expression in human HeLa cells by quantitative RT-PCR; assay type: functional, cell-based
U-251 [8] = test: Drug level in human U251 cells at 2 uM after 12 to 14 hrs flow cytometry; assay type: ADME, cell-based; conditions: u-251, 2 µM; in short: as §4
DNA = test: Binding affinity to calf thymus DNA at 2 uM assessed as fluorescence enhancement by steady-state fluorimetry relative to control; assay type: nucleic-acid assay; conditions: Bos taurus
In short: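 Sonicated calf thymus DNA serially diluted in supplemented medium (0 to 1000 μM bp), polyamide at 2 μM final. Excitation 490 nm, emission scanned 500-650 nm, 2 nm slits, room temperature. Enhancement taken as the DNA-bound fluorescence relative to the DNA-free emission.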

U-251 [9] = test: Induction of nuclear localization in human U251 cells at 2 uM after 12 to 14 hrs by confocal laser scanning microscopy; assay type: functional, cell-based; in short: as §1
U-251 [10] = test: Drug level in human U251 cells at 10 uM after 12 to 14 hrs flow cytometry; assay type: ADME, cell-based; conditions: u-251, 10 µM; in short: as §4
[11] = Drug uptake in nucleus of human HeLa cells at 2 uM after 12 to 14 hrs by confocal microscopy in presence of calf thymus DNA; assay type: ADME, cell-based; in short: as §2
U-251 [12] = test: Cytotoxicity against human U251 cells assessed as cell viability by trypan blue assay; assay type: functional; in short: as §3
U-251 [13] = test: Drug level in human U251 cells at 0.4 uM after 12 to 14 hrs flow cytometry; assay type: ADME, cell-based; conditions: u-251, 0.4 µM; in short: as §4
[14] = Binding affinity to DNA 5'WTWCGW3' sequence
In short: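 Labeled DNA equilibrated with polyamide 14-16 h at 22°C in 10 mM Tris-HCl, 10 mM KCl, 10 mM MgCl2, 5 mM CaCl2, pH 7.0, then cleaved with DNase I. Binding isotherms built from normalized theta values.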

Drug uptake [2]: 1.6 µM | Drug uptake (HeLa [4]): 0.09 µM | Drug uptake (HeLa [5]): 0.2 µM | Drug uptake (HeLa [6]): 0.02 µM | Drug uptake (U-251 [8]): 0.34 µM | fold change (FC) (DNA): 14 | Drug uptake (U-251 [10]): 0.84 µM | Drug uptake [11]: 0.5 µM | Drug uptake (U-251 [13]): 0.09 µM | Ka [14]: 3.8 ×10⁹ /M
SMILES: Cn1cc(NC(=O)c2cc(NC(=O)c3nc(NC(=O)c4cc(NC(=O)[C@H](N)CCNC(=O)c5nc(NC(=O)c6cc(NC(=O)c7cc(NC(=O)c8sccc8Cl)cn7C)cn6C)cn5C)cn4C)cn3C)cn2C)cc1C(=O)NCCC(=O)NCCCNC(=S)Nc1ccc(-c2c3ccc(=O)cc-3oc3cc(O)ccc23)c(C(=O)O)c1
Activity (HeLa [1]): Active | Activity (HeLa [3]): >95% | Activity (HeLa [7]): Active | Activity (U-251 [9]): Active | Activity (U-251 [12]): >95%
